ChEMBL document CHEMBL3804789, “5-Ene-4-thiazolidinones induce apoptosis in mammalian leukemia cells” (Eur J Med Chem, 2016)
Activity calls are given as the source filed them. The calls are words filed in the database; no cut-off is given here.

What was measured:
[1] = (§1) Antiproliferative activity against human HL60 cells after 72 hrs by MTT assay; format: functional, cell-based; details: HL-60, 72 h
Procedure, shortened: (§2)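 MTT viability after 72 h continuous exposure. Cells seeded 24 h beforehand at 2,000/well (adherent) or 10,000/well (suspension), then given 0, 0.01, 0.1, 0.5, 1.0 or 10.0 μM compound diluted from 10 mM DMSO stock into RPMI or DMEM with 10% FBS, 37°C, 5% CO2. IC50 taken as concentration killing 50% of cells versus untreated culture.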

[2] = Antiproliferative activity against human SKOV3 cells after 72 hrs by MTT assay; format: functional, cell-based; details: SK-OV-3, 72 h; procedure, shortened: as §2
[3] = test system: HL-60; experiment: Cytotoxicity against human HL60 cells assessed as reduction in cell survival up to 1 uM treated for 30 mins with ROS scavenger N-acetylcysteine measured after 72 hrs by MTT assay; format: functional, cell-based
[4] = test system: HL60/ADR; experiment: Cytotoxicity against human HL60/ADR cells assessed as reduction in cell survival up to 1 uM treated for 30 mins with ROS scavenger N-acetylcysteine measured after 72 hrs by MTT assay; format: functional, cell-based
[5] = test system: HL-60; experiment: as §1; format: functional, cell-based; procedure, shortened: as §2
[6] = (§3) Antiproliferative activity against human HL60/ADR cells after 72 hrs by MTT assay; format: functional, cell-based; procedure, shortened: as §2
[7] = test system: HL60/ADR; experiment: as §3; format: functional, cell-based; procedure, shortened: as §2
[8] = test system: Jurkat; experiment: Antiproliferative activity against human Jurkat cells after 72 hrs by MTT assay; format: functional, cell-based; procedure, shortened: as §2
[9] = test system: L1210; experiment: Antiproliferative activity against mouse L1210 cells after 72 hrs by MTT assay; format: functional, cell-based; details: L1210, 72 h; procedure, shortened: as §2
[10] = test system: L929; experiment: Antiproliferative activity against mouse L929 cells after 72 hrs by MTT assay; format: functional, cell-based; details: L929, 72 h; procedure, shortened: as §2
[11] = test system: MCF7; experiment: Antiproliferative activity against human MCF7 cells after 72 hrs by MTT assay; format: functional, cell-based; details: MCF7, 72 h; procedure, shortened: as §2
[12] = Antiproliferative activity against mouse KS483 cells after 72 hrs by MTT assay; format: cell-based; details: KS483, 72 h; procedure, shortened: as §2
[13] = Antiproliferative activity against HEK293T cells after 72 hrs by MTT assay; format: cell-based; details: Homo sapiens, HEK-293T; procedure, shortened: as §2
[14] = test system: HL-60; experiment: Antiproliferative activity against human HL60 cells at 0.01 to 10 uM by MTT assay; format: functional, cell-based; details: TDE = time-dependent effect
Procedure, shortened: (§4)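 MTT viability: cells seeded 24 h at 2,000 (adherent) or 10,000 (suspension) per well, then exposed 72 h to 0.01-10.0 μM (0, 0.01, 0.1, 0.5, 1.0, 10.0 μM), diluted from 10 mM DMSO stock into medium with 10% FBS. IC50 is concentration killing 50% of cells relative to untreated control.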

[15] = test system: HL60/ADR; experiment: Antiproliferative activity against human HL60/ADR cells at 0.01 to 10 uM by MTT assay; format: functional, cell-based; details: TDE = time-dependent effect; procedure, shortened: as §4
[16] = Antiproliferative activity against human HL60 cells measured at 6 hrs by MTT assay; format: functional, cell-based; details: HL-60, 6 h
Procedure, shortened: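 Exposure-time series in HL-60 cells: compound present for 3, 6, 24, 48 or 72 h, viability then read by MTT. IC50 is concentration killing 50% of cells relative to untreated culture.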

[17] = test system: HL-60; experiment: Cytotoxicity against human HL60 cells assessed as reduction in cell survival up to 1 uM treated for 30 mins with ROS scavenger ascorbic acid measured after 72 hrs by MTT assay; format: functional, cell-based
[18] = test system: HL60/ADR; experiment: Cytotoxicity against human HL60/ADR cells assessed as reduction in cell survival up to 1 uM treated for 30 mins with ROS scavenger ascorbic acid measured after 72 hrs by MTT assay; format: functional, cell-based
[19] = test system: HL-60; experiment: Induction of apoptosis in human HL60 cells assessed as apoptotic cells at 0.1 to 1 uM after 48 hrs by Annexin V-FITC/propidium iodide staining based fluorescence microscopic analysis; format: functional, cell-based
Procedure, shortened: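 HL-60 cells treated 48 h, pelleted at 2,000 rpm, washed twice in PBS and incubated 15 min in Annexin V binding buffer with 1/20 volume FITC-Annexin V and PI (20.0 μg/mL). Cells examined by fluorescence microscopy on duplicate slides, >500 cells counted per sample.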

[20] = test system: HL-60; experiment: Induction of apoptosis in human HL60 cells assessed as increase in Bax expression at 0.1 to 1 uM after 48 hrs by Western blot analysis; format: functional, cell-based
Procedure, shortened: (§5)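 HL-60 cells exposed 48 h; proteins isolated, resolved by SDS/PAGE, transferred to PVDF and immunoblotted. Equal loading checked by re-probing the same membrane for beta-actin. Peroxidase-labelled secondary antibodies at 1:5,000.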

[21] = test system: HL-60; experiment: Induction of apoptosis in human HL60 cells assessed as decrease in Bcl-XL expression at 0.1 to 1 uM after 48 hrs by Western blot analysis; format: functional, cell-based; procedure, shortened: as §5
[22] = biological target: MAP kinase p38 (Homo sapiens) (UniProt O15264+Q15759+Q16539+P53778); experiment: Induction of MAPK p38 phosphorylation in human HL60 cells at 0.1 to 1 uM after 48 hrs by Western blot analysis; format: cell-based; details: HL-60; procedure, shortened: as §5
[23] = biological target: T1, c-Jun N-terminal kinase, JNK (Homo sapiens) (UniProt P45983+P53779+P45984); experiment: Inhibition of JNK phosphorylation in human HL60 cells at 0.1 to 1 uM after 48 hrs by Western blot analysis; format: cell-based; details: HL-60; procedure, shortened: as §5
[24] = biological target: T1, c-Jun N-terminal kinase, JNK (Homo sapiens); experiment: Inhibition of JNK in human HL60 cells assessed as increase in phosphorylated STAT3 expression at 0.1 to 1 uM after 48 hrs by Western blot analysis; format: cell-based; details: HL-60; procedure, shortened: as §5
[25] = biological target: Mitogen-activated protein kinase; ERK1/ERK2 (Homo sapiens) (UniProt P27361+P28482); experiment: Activation of ERK1/2 in human HL60 cells at 0.1 to 1 uM after 48 hrs by Western blot analysis; format: cell-based; details: HL-60; procedure, shortened: as §5
[26] = biological target: T2, Endonuclease G, mitochondrial (Homo sapiens) (UniProt Q14249); experiment: Activation of endonuclease G in human HL60 cells at 0.1 to 1 uM after 48 hrs by Western blot analysis; format: cell-based; details: HL-60; procedure, shortened: as §5
T2 sequence (whole entry): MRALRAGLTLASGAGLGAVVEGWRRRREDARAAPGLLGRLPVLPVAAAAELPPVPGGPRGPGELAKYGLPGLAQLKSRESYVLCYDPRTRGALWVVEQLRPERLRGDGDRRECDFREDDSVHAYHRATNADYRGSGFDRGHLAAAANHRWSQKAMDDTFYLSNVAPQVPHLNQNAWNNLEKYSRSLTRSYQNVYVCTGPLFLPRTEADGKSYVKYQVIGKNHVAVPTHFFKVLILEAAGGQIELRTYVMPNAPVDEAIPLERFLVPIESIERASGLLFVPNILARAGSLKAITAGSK

[27] = Cell cycle arrest in human HL60 cells assessed as accumulation at G0/G1 phase at 0.1 to 1 uM after 8 to 48 hrs by propidium iodide staining based flow cytometry; format: functional; details: HL-60
Procedure, shortened: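 HL-60 cells treated 8 and 48 h, washed in PBS, fixed in 70% ethanol and stored at -20°C. Then RNase (10 µg/ml) 30 min at 37°C, propidium iodide (5 µg/ml) 30 min, and cell-cycle distribution read by flow cytometry.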

[28] = test system: HL-60; experiment: Induction of apoptosis in human HL60 cells assessed as increase in p21 expression at 0.1 to 1 uM after 48 hrs by Western blot analysis; format: functional, cell-based; procedure, shortened: as §5
[29] = test system: HL-60; experiment: Induction of apoptosis in human HL60 cells assessed as increase in CDK1 expression at 0.1 to 1 uM after 48 hrs by Western blot analysis; format: functional, cell-based; procedure, shortened: as §5
[30] = test system: HL-60; experiment: Induction of apoptosis in human HL60 cells assessed as decrease in cyclinD3 expression at 0.1 to 1 uM after 48 hrs by Western blot analysis; format: functional, cell-based; procedure, shortened: as §5
[31] = biological target: T3, Retinoblastoma-associated protein (Homo sapiens) (UniProt P06400); experiment: Inhibition of retinoblastoma protein phosphorylation in human HL60 cells at 0.1 to 1 uM after 48 hrs by Western blot analysis; format: cell-based; details: HL-60; procedure, shortened: as §5
T3 sequence (whole entry): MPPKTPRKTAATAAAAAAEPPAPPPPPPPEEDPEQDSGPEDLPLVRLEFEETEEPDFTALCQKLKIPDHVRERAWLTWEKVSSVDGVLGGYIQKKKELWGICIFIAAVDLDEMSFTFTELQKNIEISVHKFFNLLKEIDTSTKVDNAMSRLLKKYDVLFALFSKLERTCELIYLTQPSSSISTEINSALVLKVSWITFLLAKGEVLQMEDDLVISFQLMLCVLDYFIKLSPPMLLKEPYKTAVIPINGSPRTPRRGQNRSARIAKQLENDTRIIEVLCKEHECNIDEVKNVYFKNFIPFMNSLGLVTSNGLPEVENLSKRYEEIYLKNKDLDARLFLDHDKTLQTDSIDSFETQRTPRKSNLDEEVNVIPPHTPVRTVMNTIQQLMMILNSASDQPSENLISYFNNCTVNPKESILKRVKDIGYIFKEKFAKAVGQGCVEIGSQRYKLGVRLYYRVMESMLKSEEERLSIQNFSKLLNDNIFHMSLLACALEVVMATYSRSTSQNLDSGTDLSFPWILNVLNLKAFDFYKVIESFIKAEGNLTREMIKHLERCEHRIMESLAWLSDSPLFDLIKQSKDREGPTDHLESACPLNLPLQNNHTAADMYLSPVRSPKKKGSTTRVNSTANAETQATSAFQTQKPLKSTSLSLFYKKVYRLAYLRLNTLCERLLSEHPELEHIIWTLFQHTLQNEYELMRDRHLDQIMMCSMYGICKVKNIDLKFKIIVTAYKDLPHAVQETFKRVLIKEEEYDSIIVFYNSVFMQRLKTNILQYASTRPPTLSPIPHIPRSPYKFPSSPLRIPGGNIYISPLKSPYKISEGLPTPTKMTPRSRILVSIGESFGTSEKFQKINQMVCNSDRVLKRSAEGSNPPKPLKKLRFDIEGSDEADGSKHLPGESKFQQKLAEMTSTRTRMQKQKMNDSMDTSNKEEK

Chain of Mitogen-activated protein kinase; ERK1/ERK2 (Homo sapiens) (P27361 whole entry, looked up): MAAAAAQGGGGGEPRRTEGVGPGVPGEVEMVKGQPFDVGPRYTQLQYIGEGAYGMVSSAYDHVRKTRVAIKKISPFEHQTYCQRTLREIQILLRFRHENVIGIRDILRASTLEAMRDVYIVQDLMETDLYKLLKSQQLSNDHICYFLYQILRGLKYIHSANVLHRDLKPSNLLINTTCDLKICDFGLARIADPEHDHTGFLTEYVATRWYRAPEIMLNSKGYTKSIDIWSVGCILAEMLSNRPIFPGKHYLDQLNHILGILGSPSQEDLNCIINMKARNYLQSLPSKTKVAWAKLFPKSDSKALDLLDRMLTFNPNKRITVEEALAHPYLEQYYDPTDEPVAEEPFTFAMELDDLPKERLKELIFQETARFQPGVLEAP
Chain of Mitogen-activated protein kinase; ERK1/ERK2 (Homo sapiens) (P28482 whole entry, looked up): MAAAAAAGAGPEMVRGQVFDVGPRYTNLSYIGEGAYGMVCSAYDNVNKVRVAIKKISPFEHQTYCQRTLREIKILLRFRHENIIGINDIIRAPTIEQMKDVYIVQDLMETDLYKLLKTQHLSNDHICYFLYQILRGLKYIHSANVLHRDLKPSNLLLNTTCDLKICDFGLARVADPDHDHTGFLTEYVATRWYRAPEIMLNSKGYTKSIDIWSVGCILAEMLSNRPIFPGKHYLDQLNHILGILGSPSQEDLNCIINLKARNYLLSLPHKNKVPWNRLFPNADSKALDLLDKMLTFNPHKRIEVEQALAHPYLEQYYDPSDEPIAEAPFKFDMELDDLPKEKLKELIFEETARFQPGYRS

## CCN1C(=O)/C(=C/N2N=C(c3ccccc3)CC2c2ccccc2O)SC1=S (centres undefined)
[1]
  IC50: > 10000 nM
[2]
  IC50: > 10 µM

## CCOC(=O)CCN1C(=O)/C(=C/N2N=C(c3ccccc3)CC2c2ccccc2O)SC1=S (centres undefined)
[1]
  IC50: > 10000 nM
[2]
  IC50: > 10 µM

## CC(=O)Oc1cccc(N2C(=O)/C(=C/N3N=C(c4ccccc4)CC3c3ccc(N(C)C)cc3)SC2=S)c1 (centres undefined)
[1]
  IC50: 100 nM
[2]
  IC50: > 10 µM

## O=C1/C(=C/N2N=C(c3ccccc3)CC2c2ccccc2O)SC(=S)N1c1cccnc1 (centres undefined)
[1]
  IC50: 720 nM
[2]
  IC50: > 10 µM

## COc1ccc(C2CC(c3ccc4ccccc4c3)=NN2/C=C2\SC(=S)N(c3ccc(OC(C)=O)cc3)C2=O)cc1 (centres undefined)
[1]
  IC50: > 10000 nM
[2]
  IC50: 1.1 µM

## CC(=O)Oc1ccc(N2C(=O)/C(=C/N3N=C(c4ccccc4)CC3c3ccccc3O)SC2=S)cc1 (centres undefined)
[1]
  IC50: 9400 nM
[2]
  IC50: 0.244 µM

## O=C1NC(=S)/C(=C/N2N=C(c3ccc4ccccc4c3)CC2c2ccc(Cl)cc2)S1 (centres undefined)
[1]
  IC50: 156 nM
[2]
  IC50: > 10 µM

## CC(=O)Oc1ccc(N2C(=O)/C(=C/N3N=C(c4ccc5ccccc5c4)CC3c3ccc(Cl)cc3)SC2=S)cc1 (centres undefined)
[1]
  IC50: 1800 nM
[2]
  IC50: > 10 µM

## CN(C)c1ccc(C2CC(c3ccccc3)=NN2/C=C2\SC(=S)NC2=O)cc1 (centres undefined)
[1]
  IC50: > 10000 nM
[2]
  IC50: > 10 µM

## CC(=O)Oc1cccc(N2C(=O)/C(=C/N3N=C(c4ccccc4)CC3c3ccccc3O)SC2=S)c1 (centres undefined)
[3]
  Activity: inactive
[4]
  Activity: inactive
[1]
  IC50: 118 nM
[5]
  Activity: Dose-dependent effect
[2]
  IC50: > 10 µM
[6]
  IC50: 1000 nM
[7]
  Activity: Dose-dependent effect
[8]
  IC50: 1100 nM
[9]
  IC50: 700 nM
[10]
  IC50: > 10 µM
[11]
  IC50: 8.3 µM
[12]
  IC50: > 10 µM
[13]
  IC50: > 10 µM
[14]
  Activity: tde
[15]
  Activity: tde
[16]
  IC50: 500 nM
[17]
  Activity: inactive
[18]
  Activity: inactive
[19]
  Activity: Active
[20]
  Activity: Active
[21]
  Activity: Active
[22]
  Activity: Active
[23]
  inhibition: Active
[24]
  inhibition: Active
[25]
  Activity: Active
[26]
  Activity: Active
[27]
  Activity: Active
[28]
  Activity: Active
[29]
  Activity: Active
[30]
  Activity: Active
[31]
  inhibition: Active
